“Also recorded” adds a separate entry of the source. Like-named read-outs stand apart in the source and are kept apart here. Each block holds one molecule with its values, some of them ahead of it.
Legend:
[1] = molecular target: MSUT2; test: Fluorescence polarization orthogonal assay, FAM-poly; assay type: binding
Outline: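 GST-MSUT2 zinc finger (E. coli BL21(DE3), glutathione-purified) at 125 nM was mixed with 10 nM FAM-poly(A) RNA in PBS, and compound was added. Incubation was 20 min at room temperature, protected from light. Read at ex 485/20, em 528/20; buffer-only background was subtracted and polarization calculated as (F∥−F⊥)/(F∥+F⊥). A parallel run included DTT. N=3 without DTT, N=2 with DTT.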

[2] = molecular target: T1, PABPN1 (Homo sapiens, UniProt Q86U42); test: AlphaScreen specificity counterscreen against PABPN1; assay type: binding; conditions: AlphaScreen IC50 MSUT2 compared with PABPN1, in words
T1 sequence (Q86U42 1-306): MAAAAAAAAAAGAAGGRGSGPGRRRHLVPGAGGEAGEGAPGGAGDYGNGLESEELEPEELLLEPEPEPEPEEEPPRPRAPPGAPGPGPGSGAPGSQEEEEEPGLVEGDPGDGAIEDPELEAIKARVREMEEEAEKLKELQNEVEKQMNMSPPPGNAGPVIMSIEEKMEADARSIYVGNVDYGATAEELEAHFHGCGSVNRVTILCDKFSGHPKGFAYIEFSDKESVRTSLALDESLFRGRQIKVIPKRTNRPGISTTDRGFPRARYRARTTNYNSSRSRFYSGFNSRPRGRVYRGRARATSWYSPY
Outline: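 GST-tagged PABPN1 and MSUT2 zinc-finger construct were expressed in E. coli BL21(DE3) and purified on glutathione-sepharose. AlphaScreen was run in AlphaLISA universal buffer plus 100 mM NaCl with donor beads (10 μg/mL), 250 nM biotinylated poly(A) RNA and 250 nM GST-MSUT2. Compound was pin-added, incubated 30 min at RT in the dark, then acceptor beads were added for 60 min. IC50 was from a four-parameter fit, N=3.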

[3] = test system: HEK-293 cells; test: Cytotoxicity screen, CellTiter-Glo cell viability; assay type: cell-based, human; conditions: HEK cell model, in words
[4] = molecular target: MSUT2; conditions: read-out: Kd of MSUT2 for poly(A); cited from earlier work
[5] = molecular target: T2, PABPN1 (UniProt Q86U42 1-306); test: competition
T2 sequence: T1 sequence (Q86U42 1-306)

[6] = molecular target: T3, MSUT2 ZF (zinc finger domain) (UniProt Q6PJT7 595-719); test: competition
T3 sequence: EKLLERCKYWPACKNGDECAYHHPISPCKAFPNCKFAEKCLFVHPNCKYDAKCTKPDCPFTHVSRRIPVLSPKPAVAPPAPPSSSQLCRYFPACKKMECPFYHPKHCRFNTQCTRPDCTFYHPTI

[7] = read-out: IC50 (FP = FP assay), without DTT, 125 nM MSUT2, 10 nM FAM-RNA
[8] = read-out: IC50 (FP+DTT = FP in the presence of reducing agent DTT), with DTT

Molecule: O=S(=O)(O)c1cc(N=C=S)ccc1C=Cc1ccc(N=C=S)cc1S(=O)(=O)O [DIDS, 4,4′-diisothiocyanostilbene-2,2′-sulfonic acid]
Effect on cell viability (toxicity) [3]: relatively nontoxic at all doses tested
IC50 [1, 7]: 6.32 µM
IC50 [1, 8]: 6.02 µM
Specificity for MSUT2 versus PABPN1 [2]: low specificity for MSUT2; also recorded: twofold reduction in potency against PABPN1

Molecule: poly(A)
Kd [4]: 0.06 ± 0.015 µM

B1: unlabeled poly(A) 15-mer (ssRNA)
RNA: AAAAAAAAAAAAAAA
IC50 [5]: 0.803 µM
IC50 [6]: 0.198 µM

More lines, main results first:

IC50 [1, 7]: 1.32 µM
IC50 [1, 8]: 1.56 µM
Specificity for MSUT2 versus PABPN1 [2]: low specificity for MSUT2
Molecule: O=C1C(Cl)=C(Cl)C(=O)c2c(O)ccc(O)c21 [2,3-Dichloro-5,8-dihydroxynapthoquinone, 2,3-dichloro-5,8-dihydroxynapthoquinone]

IC50 [1, 7]: 7.11 µM
IC50 [1, 8]: 7.19 µM
Specificity for MSUT2 versus PABPN1 [2]: nonspecifically inhibited MSUT2
Molecule: O=C(O)C1=CC(=C(c2ccc(O)c(C(=O)O)c2)c2ccc(O)c(C(=O)O)c2)C=CC1=O [Aurin tricarboxylic acid, aurin tricarboxylic acid]
Effect on cell viability (toxicity) [3]: relatively high toxicity at high concentrations

Inhibitory effect in FP assay in the presence of DTT ([1]; with reducing agent DTT): abolished the inhibitory effect
Molecule: O=c1c2ccccc2[se]n1-c1ccccc1 [ebselen]

— paper PMC8592089 (SLAS discovery : advancing life sciences R & D, 2020)
